Measured values: ChEMBL document CHEMBL1132987, “Phosphorylated morpholine acetal human neurokinin-1 receptor antagonists as water-soluble prodrugs” (J Med Chem, 2000)

Assays:
Mustela putorius furo [1] = test: inhibitory dose was determined after intravenous administration of the compound.; type: functional
Mustela putorius furo [2] = test: (§1) Dose dependent reduction in cisplatin-induced retching in ferrets at 0.3 mg/kg iv dose; type: functional
In short: (§2)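 Ferrets were pretreated intravenously at 0.1, 0.3 or 1.0 mg/kg, then given cisplatin at 10 mg/kg iv. Retches and vomits were counted over a 4 h observation period and reported as mean counts, with n = 4 per group. Vehicle-pretreated controls (n = 4-6) were run alongside.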

Cavia porcellus [3] = test: Inhibitory dose (ID50) was determined after oral administration followed by resiniferatoxin (RTX) challenge 1 hour; type: functional; details: read-out: ID50 (the source's name)
In short: (§3)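 Guinea pigs received the compound orally or intravenously at either 1 h or 24 h before a systemic resiniferatoxin challenge, each line matching its own route and interval. The challenge induces SP-mediated systemic vascular leakage. ID50 (mg/kg) was derived from dose-response data using 2-11 animals per data point.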

Mustela putorius furo [4] = test: (§4) Dose-dependent reduction in cisplatin-induced vomiting in ferrets at 0.3 mg/kg iv dose; type: functional; in short: as §2
Mustela putorius furo [5] = test: (§5) Dose-dependent reduction in cisplatin-induced vomiting in ferrets at 0.1 mg/kg iv dose; type: functional; in short: as §2
Cavia porcellus [6] = test: Inhibitory dose (ID50) was determined after oral administration followed by resiniferatoxin (RTX) challenge 24 hour before; type: functional; details: read-out: ID50 (the source's name); in short: as §3
Mustela putorius furo [7] = test: (§6) Dose dependent reduction in cisplatin-induced retching in ferrets at 0.1 mg/kg iv dose; type: functional; in short: as §2
Mustela putorius furo [8] = test: (§7) Dose-dependent reduction in cisplatin-induced vomiting in ferrets at 1.0 mg/kg iv dose; type: functional; in short: as §2
Cavia porcellus [9] = test: Inhibitory dose (ID50) was determined after intravenous administration followed by resiniferatoxin (RTX) challenge 1 hour before; type: functional; details: read-out: ID50 (the source's name); in short: as §3
Mustela putorius furo [10] = test: (§8) Dose dependent reduction in cisplatin-induced retching in ferrets at 1.0 mg/kg iv dose; type: functional; in short: as §2
Mustela putorius furo [11] = test: as §1; type: functional; remark: listed apart in the source
[12] = Area under curve (AUC) was determined after intravenous administration in dog at a dose of 0.5 mg/kg; type: ADME, organism-based, Canis lupus familiaris; parameters: dose 0.5 mg/kg, route intravenous; details: in vivo
In short: (§9)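 The parent antagonist was given intravenously to rats (0.2, 2 and 5 mg/kg) or dogs. AUC of the parent was taken from plasma concentration–time data, and values are averages. Plasma levels were measured by HPLC-MS/MS.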

[13] = Area under curve (AUC) was determined after intravenous administration of compound as Bis(N-methyl-D-glucamine) salt in dog at a dose of 2 mg/Kg; type: ADME, organism-based, Canis lupus familiaris; details: in vivo
In short: (§10)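 The phosphate prodrug, as its bis(N-methyl-D-glucamine) salt, was dosed intravenously to rats (1, 8, 25 mg/kg) and dogs (0.5, 2, 32 mg/kg). The reported AUC is of the released parent antagonist in plasma, given as an average. Plasma prodrug and parent were followed by HPLC-MS/MS.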

Mustela putorius furo [14] = test: as §4; type: functional; remark: listed apart in the source
[15] = Area under curve (AUC) was determined after intravenous administration in dog at a dose of 2 mg/kg; type: ADME, organism-based, Canis lupus familiaris; parameters: dose 2 mg/kg, route intravenous; details: in vivo; in short: as §9
[16] = Area under curve (AUC) was determined after intravenous administration of compound as Bis(N-methyl-D-glucamine) salt in dog at a dose of 0.5 mg/Kg; type: ADME, organism-based, Canis lupus familiaris; details: in vivo; in short: as §10
Cavia porcellus [17] = test: Dose (ID50) for inhibition of SP-mediated vascular leakage was determined after intravenous administration followed by resiniferatoxin (RTX) challenge 1 hour before; type: functional; details: read-out: ID50 (the source's name); in short: as §3
[18] = Area under curve was determined after intravenous administration of compound as Bis(N-methyl-D-glucamine) salt in rat at a dose 8 mg/kg; type: ADME, organism-based; parameters: dose 8 mg/kg, route intravenous; details: in vivo; in short: as §10
[19] = Area under curve (AUC) was determined after intravenous administration in rat at a dose of 5 mg/kg; type: ADME, organism-based; parameters: dose 5 mg/kg, route intravenous; details: in vivo; in short: as §9
Cavia porcellus [20] = test: Dose (ID50) for inhibition of SP-mediated vascular leakage was determined after oral administration followed by resiniferatoxin (RTX) challenge 1 hour; type: functional; details: read-out: ID50 (the source's name); in short: as §3
[21] = Area under curve (AUC) was determined after intravenous administration of compound as Bis(N-methyl-D-glucamine) salt in dog at a dose of 32 mg/Kg; type: ADME, organism-based, Canis lupus familiaris; details: in vivo; in short: as §10
Mustela putorius furo [22] = test: as §5; type: functional; remark: listed apart in the source
[23] = Area under curve was determined after intravenous administration of compound as Bis(N-methyl-D-glucamine) salt in rat at a dose 1 mg/kg; type: ADME, organism-based; parameters: dose 1 mg/kg, route intravenous; details: in vivo; in short: as §10
Mustela putorius furo [24] = test: as §7; type: functional; remark: listed apart in the source
[25] = Area under curve (AUC) was determined after intravenous administration in rat at a dose of 2 mg/kg; type: ADME, organism-based; parameters: dose 2 mg/kg, route intravenous; details: in vivo; in short: as §9
Mustela putorius furo [26] = test: as §8; type: functional; remark: listed apart in the source
Cavia porcellus [27] = test: Dose (ID50) for inhibition of SP-mediated vascular leakage was determined after intravenous administration followed by resiniferatoxin (RTX) challenge 24 hour before; type: functional; details: read-out: ID50 (the source's name)
Mustela putorius furo [28] = test: as §6; type: functional; remark: listed apart in the source
[29] = Area under curve (AUC) was determined after intravenous administration of compound as Bis(N-methyl-D-glucamine) salt in rat at a dose 25 mg/Kg; type: ADME, organism-based; details: in vivo; in short: as §10

CNC[C@H](O)[C@@H](O)[C@H](O)[C@H](O)CO.C[C@@H](O[C@H]1OCCN(Cc2nc(O)n(P(=O)(O)O)n2)[C@H]1c1ccc(F)cc1)c1cc(C(F)(F)F)cc(C(F)(F)F)c1 gave an ID90 (Mustela putorius furo [1]) of 0.8 mg/kg, an Incidence_count (Mustela putorius furo [2]) of 26 and an ED50 (Cavia porcellus [3]) of 0.016 mg/kg. For the same molecule, the Incidence_count (Mustela putorius furo [4]) was 4, the Incidence_count (Mustela putorius furo [5]) was 16 and the ED50 (Cavia porcellus [6]) was 0.9 mg/kg. The Incidence_count (Mustela putorius furo [7]) was 115, the Incidence_count (Mustela putorius furo [8]) was 1 and the ED50 (Cavia porcellus [9]) was 0.006 mg/kg. For the same molecule, the Incidence_count (Mustela putorius furo [10]) was 2.

C[C@@H](O[C@H]1OCCN(Cc2n[nH]c(=O)[nH]2)[C@H]1c1ccc(F)cc1)c1cc(C(F)(F)F)cc(C(F)(F)F)c1 [APREPITANT] showed an ID90 (Mustela putorius furo [1]) of 0.3 mg/kg, an Incidence_count (Mustela putorius furo [11]) of 5 and an AUC [12] of 3800 ng·h/mL. It also gave an AUC [13] of 8900 ng·h/mL, an Incidence_count (Mustela putorius furo [14]) of 1 and an AUC [15] of 38000 ng·h/mL. The AUC [16] was 1100 ng·h/mL, the ED50 (Cavia porcellus [17]) was 0.002 mg/kg and the AUC [18] was 6300 ng·h/mL. The AUC [19] was 6400 ng·h/mL, the ED50 (Cavia porcellus [20]) was 0.012 mg/kg and the AUC [21] was 370000 ng·h/mL. The Incidence_count (Mustela putorius furo [22]) was 13, the AUC [23] was 570 ng·h/mL and the Incidence_count (Mustela putorius furo [24]) was 0. For the same molecule, the AUC [25] was 2700 ng·h/mL, the Incidence_count (Mustela putorius furo [26]) was 0 and the ED50 (Cavia porcellus [27]) was 0.5 mg/kg. It also gave an Incidence_count (Mustela putorius furo [28]) of 90 and an AUC [29] of 22000 ng·h/mL.
